According to ChEMBL document CHEMBL4145595, “Discovery of MK-8282 as a Potent G-Protein-Coupled Receptor 119 Agonist for the Treatment of Type 2 Diabetes” (ACS Med Chem Lett, 2018):
Active and inactive are the calls of the source. No cut-off for these calls is given here.

Assays:
Mus musculus [1] = assay: Antidiabetic activity in C57Bl/6NCrl mouse assessed as maximum plasma concentration required for reduction in glucose excursion at 0.3 mg/kg, po administered via gavage pretreated for 30 mins followed by glucose-challenge measured 60 mins post dose by OGTT; type: functional, organism-based; set-up: dose 0.3 mg/kg
In short: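 Lean C57Bl/6 mice were dosed orally 30 min before the glucose challenge (oGTT, glucose followed for 60 min). Plasma Cmax was taken at t = 1 h after the 0.3 mPk dose.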

[2] = Volume of distribution at steady state in rat at 1 mg/kg, iv or 30 mg/kg, po; details: in vivo, read-out: Vdss
Mus musculus [3] = assay: Antidiabetic activity in C57Bl/6NCrl mouse assessed as reduction in glucose excursion at 0.03 mg/kg, po administered via gavage pretreated for 30 mins followed by glucose-challenge measured 60 mins post dose by OGTT relative to control; type: functional; set-up: scale not given: the % may be the effect or the level left
In short: (§1)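 Lean C57Bl/6 mice got oral vehicle or drug 30 min before the glucose challenge. Blood glucose was monitored for 60 min after oral administration and expressed as area under the curve (glucose excursion). Doses ranged from 0.03 to 30 mpk.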

[4] = AUC in monkey at 3 mg/kg, po; type: ADME, organism-based, Macaca mulatta; details: rhesus monkey, in vivo
In short: (§2)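 Monkey PK used 1 mpk IV and 3 mpk PO. Readouts were plasma clearance (mL/min/kg), Vdss (L/kg), t½ (h), oral AUC (µM·h) and bioavailability F (%).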

Mus musculus [5] = assay: Antidiabetic activity in lepr db/db mouse assessed as reduction in glucose excursion at 10 mg/kg, po by OGTT; type: functional, organism-based
Mus musculus [6] = assay: Antidiabetic activity in C57Bl/6NCrl mouse assessed as reduction in glucose excursion at 1 mg/kg, po administered via gavage pretreated for 30 mins followed by glucose-challenge measured 60 mins post dose by OGTT relative to control; type: functional; set-up: scale not given: the % may be the effect or the level left; in short: as §1
[7] = AUC in dog at 10 mg/kg, po; details: in vivo
Mus musculus [8] = assay: Antidiabetic activity in C57Bl/6NCrl mouse assessed as reduction in glucose excursion at 1 to 30 mg/kg, po administered via gavage pretreated for 30 mins followed by glucose-challenge measured 60 mins post dose by OGTT relative to control; type: functional; set-up: scale not given: the % may be the effect or the level left; in short: as §1
Mus musculus [9] = assay: Antidiabetic activity in C57Bl/6NCrl mouse assessed as reduction in glucose excursion administered via oral gavage pretreated for 30 mins followed by glucose-challenge measured 60 mins post dose by OGTT; type: functional, organism-based; in short: as §1
Rattus norvegicus [10] = assay: Oral bioavailability in rat at 30 mg/kg; details: in vivo
Rattus norvegicus [11] = assay: Antidiabetic activity in Sprague-Dawley rat assessed as reduction in glucose excursion at 3 mg/kg, po pretreated followed by glucose challenge measured after 10 to 30 mins in presence of sitagliptin by OGTT; type: functional, organism-based
In short: (§3)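 Sprague-Dawley rats underwent an oral glucose tolerance test with glucose excursion measured. Sitagliptin was dosed at 1 mpk and agonist at 3 mpk, alone or co-administered.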

Mus musculus [12] = assay: Glucose lowering effect in C57Bl/6NCrl mouse assessed as reduction in glucose level at 3 mg/kg, po administered via gavage pretreated for 30 mins followed by glucose-challenge measured after 20 mins by OGTT relative to control; type: functional; set-up: scale not given: the % may be the effect or the level left
In short: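 Overnight-fasted mice got compound or vehicle orally at 3 to 10 mg/kg. Glucose (3 g/kg po) was given 30 min post-dose. Blood glucose was read by hand-held glucometer before dosing, before glucose and 20 min after glucose. Glucose lowering (%) = [(1 − 20 min glucose of treated / 20 min glucose of vehicle) × 100].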

Mus musculus [13] = assay: Antidiabetic activity in C57Bl/6NCrl mouse assessed as increase in plasma GLP1 (7 to 36) amide levels at 1 mg/kg, po administered via gavage pretreated followed by glucose-challenge measured after 10 mins in presence of sitagliptin; type: functional, organism-based
[14] = target: T1, Glucose-dependent insulinotropic receptor (Mus musculus, UniProt Q7TQP3); assay: (§4) Agonist activity at mouse GPR119 assessed as increase in cAMP level; type: functional
T1 sequence (Q7TQP3 whole entry): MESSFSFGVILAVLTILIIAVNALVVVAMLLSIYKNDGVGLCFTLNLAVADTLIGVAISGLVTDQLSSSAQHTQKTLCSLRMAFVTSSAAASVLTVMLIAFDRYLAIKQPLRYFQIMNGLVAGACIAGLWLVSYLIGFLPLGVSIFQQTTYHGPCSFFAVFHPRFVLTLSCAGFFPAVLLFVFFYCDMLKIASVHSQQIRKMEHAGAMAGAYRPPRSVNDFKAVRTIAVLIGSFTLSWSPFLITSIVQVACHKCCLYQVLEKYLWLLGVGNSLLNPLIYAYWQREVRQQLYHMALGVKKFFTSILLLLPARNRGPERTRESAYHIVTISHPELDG

[15] = target: T2, Glucose-dependent insulinotropic receptor (Mus musculus) (UniProt Q7TQP3); assay: as §4; type: functional
T2 sequence (whole entry): T1 sequence (Q7TQP3 whole entry)

[16] = Plasma clearance in dog at 1 mg/kg, iv or 10 mg/kg, po
[17] = Half life in rat at 1 mg/kg, iv or 30 mg/kg, po; details: in vivo
[18] = Protein binding in rat assessed as unbound fraction at 10 uM; type: ADME, cell-free; details: plasma
[19] = Half life in monkey at 1 mg/kg, iv or 3 mg/kg, po; type: ADME, organism-based, Macaca mulatta; details: rhesus monkey, in vivo; in short: as §2
Mus musculus [20] = assay: Antidiabetic activity in diet-induced obese mouse assessed as reduction in glucose excursion at 1 to 3 mg/kg, po by OGTT; type: functional, organism-based
Mus musculus [21] = assay: Antidiabetic activity in C57Bl/6NCrl mouse assessed as reduction in glucose excursion at 0.1 mg/kg, po administered via gavage pretreated for 30 mins followed by glucose-challenge measured 60 mins post dose by OGTT relative to control; type: functional; set-up: scale not given: the % may be the effect or the level left; in short: as §1
Rattus norvegicus [22] = assay: Antidiabetic activity in Sprague-Dawley rat assessed as reduction in glucose excursion at 3 mg/kg, po pretreated followed by glucose challenge measured after 10 to 30 mins by OGTT; type: functional, organism-based; in short: as §3
[23] = Oral bioavailability in monkey at 3 mg/kg; type: ADME, organism-based, Macaca mulatta; details: rhesus monkey, in vivo; in short: as §2
[24] = Half life in dog at 1 mg/kg, iv or 10 mg/kg, po; details: in vivo
[25] = target: T3, Glucose-dependent insulinotropic receptor (Homo sapiens, UniProt Q8TDV5); assay: (§5) Agonist activity at human GPR119 expressed in HEK293 cells assessed as increase in cAMP level after 30 mins by LANCE assay; type: functional, cell-based
T3 sequence (Q8TDV5 whole entry): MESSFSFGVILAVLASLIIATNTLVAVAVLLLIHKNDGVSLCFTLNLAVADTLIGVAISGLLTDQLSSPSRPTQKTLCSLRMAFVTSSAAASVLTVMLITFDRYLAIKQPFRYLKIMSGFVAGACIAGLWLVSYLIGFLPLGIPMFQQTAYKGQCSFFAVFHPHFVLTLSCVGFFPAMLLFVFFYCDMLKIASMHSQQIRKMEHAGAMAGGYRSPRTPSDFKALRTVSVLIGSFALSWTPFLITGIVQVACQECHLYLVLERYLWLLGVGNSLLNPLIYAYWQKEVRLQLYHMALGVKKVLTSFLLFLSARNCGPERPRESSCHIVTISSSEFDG

[26] = target: T4, Glucose-dependent insulinotropic receptor (Homo sapiens) (UniProt Q8TDV5); assay: as §5; type: functional, cell-based
T4 sequence (whole entry): T3 sequence (Q8TDV5 whole entry)

Mus musculus [27] = assay: Antidiabetic activity in C57Bl/6NCrl mouse assessed as reduction in glucose excursion at 0.3 mg/kg, po administered via gavage pretreated for 30 mins followed by glucose-challenge measured 60 mins post dose by OGTT relative to control; type: functional; set-up: scale not given: the % may be the effect or the level left; in short: as §1
[28] = Volume of distribution at steady state in dog at 1 mg/kg, iv or 10 mg/kg, po; details: in vivo, read-out: Vdss
[29] = Volume of distribution at steady state in monkey at 1 mg/kg, iv or 3 mg/kg, po; type: ADME, organism-based, Macaca mulatta; details: rhesus monkey, in vivo, read-out: Vdss; in short: as §2
Mus musculus [30] = assay: Antidiabetic activity in C57Bl/6NCrl mouse assessed as increase in plasma GLP1 (7 to 36) amide levels at 1 mg/kg, po administered via gavage pretreated followed by glucose-challenge measured after 10 mins; type: functional, organism-based
Mus musculus [31] = assay: Glucose lowering effect in po dosed GPR119 deficient mouse assessed as reduction in glucose level by OGTT; type: functional, organism-based
[32] = Plasma clearance in monkey at 1 mg/kg, iv or 3 mg/kg, po; type: ADME, organism-based, Macaca mulatta; details: rhesus monkey; in short: as §2
Rattus norvegicus [33] = assay: AUC in rat at 30 mg/kg, po; details: in vivo

With `CC1(OC(=O)N2C[C@H]3COC[C@@H](C2)[C@@H]3Oc2ncnc(Nc3ccc(C#N)cc3Cl)c2F)CC1` as the compound, how does the Cmax (Mus musculus [1]) read?
The Cmax was 60 nM.

What about the Vd [2] of the same compound?
Its Vd is 5.8 L/kg.

What about the Activity (Mus musculus [3]) of the same compound?
Its Activity is 21%.

What about the AUC [4] of the same compound?
Its AUC is 13 µM·h.

What about the Activity (Mus musculus [5]) of the same compound?
Its Activity is “Active”.

What about the Activity (Mus musculus [6]) of the same compound?
The Activity was 49%.

And the AUC [7]?
The AUC was 131 µM·h.

What about the Activity (Mus musculus [8]) of the same compound?
The Activity was 50%.

And the Activity (Mus musculus [9])?
The Activity was “Dose-dependent effect”.

What about the F (Rattus norvegicus [10]) of the same compound?
The F was 35%.

And the Activity (Rattus norvegicus [11])?
Its Activity is “Active”.

What about the Activity (Mus musculus [12]) of the same compound?
Its Activity is 29%.

And the Activity (Mus musculus [13])?
Its Activity is “Active”.

What about the EC50 [14] of the same compound?
Its EC50 is 58 nM.

What about the %max [15] of the same compound?
The %max was 99%.

What about the clearance [16] of the same compound?
Its clearance is 0.77 mL/min/kg.

What about the half-life [17] of the same compound?
The half-life was 8.8 h.

And the Fu [18]?
The Fu was 1%.

And the half-life [19]?
Its half-life is 12 h.

What about the Activity (Mus musculus [20]) of the same compound?
Its Activity is “Active”.

And the Activity (Mus musculus [21])?
Its Activity is 23%.

And the Activity (Rattus norvegicus [22])?
The Activity was “Active”.

And the bioavailability [23]?
The bioavailability was 38%.

What about the half-life [24] of the same compound?
Its half-life is 70 h.

And the EC50 [25]?
The EC50 was 10 nM.

What about the %max [26] of the same compound?
The %max was 92%.

And the Activity (Mus musculus [27])?
Its Activity is 46%.

What about the Vd [28] of the same compound?
Its Vd is 4.4 L/kg.

What about the Vd [29] of the same compound?
Its Vd is 2.6 L/kg.

What about the Activity (Mus musculus [30]) of the same compound?
The Activity was “Active”.

And the Activity (Mus musculus [31])?
The Activity was “inactive”.

What about the clearance [32] of the same compound?
The clearance was 3.1 mL/min/kg.

What about the AUC (Rattus norvegicus [33]) of the same compound?
The AUC was 63 µM·h.
